Publication PMC7821153 (Chemical Biology & Drug Design, 2020)

Assays:
Assay type in all cases: cell-based
[1] = Cellular cytotoxicity, ATP-dependent luminescence assay
Procedure, shortened: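 Cytotoxicity measured by ATP-dependent luminescence, with CC50 derived. Values are from three independent experiments (n = 3), and standard deviations are reported.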

[2] = system: WT HIV-1; assay: Single-round infectivity assay, WT RT vector; conditions: for EC50: Human immunodeficiency virus 1, read-out: EC50 WT; for TI (therapeutic index): calculated from CC50 and WT EC50
Procedure, shortened: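 Single-round infection with an HIV-1-based vector (pNLNgoMIVR-ΔENV.LUC, Env-deleted, luciferase-carrying) with wild-type RT, used to derive EC50. Therapeutic index is calculated from CC50 (ATP-dependent luminescence assay) and wild-type EC50. Three independent experiments (n = 3), with standard deviations.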

[3] = system: HIV-1 NNRTI-resistant mutant L100I; assay: Single-round infectivity assay, L100I; conditions: Human immunodeficiency virus 1, read-out: EC50 L100I
Procedure, shortened: (§1)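 Single-round infection with the HIV-1-based vector pNLNgoMIVR-ΔENV.LUC (Env-deleted, luciferase-carrying) bearing the indicated RT mutation(s), used to derive EC50. The mutant vectors are previously described constructs.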

[4] = system: HIV-1 NNRTI-resistant mutant K103N; assay: Single-round infectivity assay, K103N; conditions: Human immunodeficiency virus 1, read-out: EC50 K103N
Procedure, shortened: as §1

[5] = system: HIV-1 NNRTI-resistant mutant E138K; assay: Single-round infectivity assay, E138K; conditions: Human immunodeficiency virus 1, read-out: EC50 E138K
Procedure, shortened: as §1

[6] = system: HIV-1 NNRTI-resistant mutant Y181C; assay: Single-round infectivity assay, Y181C; conditions: Human immunodeficiency virus 1, read-out: EC50 Y181C
Procedure, shortened: as §1

[7] = system: HIV-1 NNRTI-resistant mutant Y188L; assay: Single-round infectivity assay, Y188L; conditions: Human immunodeficiency virus 1, read-out: EC50 Y188L
Procedure, shortened: as §1

[8] = system: HIV-1 NNRTI-resistant mutant H221Y; assay: Single-round infectivity assay, H221Y; conditions: Human immunodeficiency virus 1, read-out: EC50 H221Y
Procedure, shortened: as §1

[9] = system: HIV-1 NNRTI-resistant mutant K103N/Y181C; assay: Single-round infectivity assay, K103N/Y181C; conditions: Human immunodeficiency virus 1, read-out: EC50 K103N/Y181C
Procedure, shortened: as §1

[10] = system: HIV-1 NNRTI-resistant mutant K101P; assay: Single-round infectivity assay, K101P; conditions: read-out: EC50 K101P; single-round infection, n = 3
Procedure, shortened: as §1

[11] = system: HIV-1 NNRTI-resistant mutant M230L; assay: Single-round infectivity assay, M230L; conditions: Human immunodeficiency virus 1, read-out: EC50 M230L
Procedure, shortened: as §1

[12] = system: HIV-1 NNRTI-resistant mutant L100I/K103N; assay: Single-round infectivity assay, L100I/K103N; conditions: Human immunodeficiency virus 1, read-out: EC50 L100I/K103N
Procedure, shortened: as §1

[13] = system: HIV-1 NNRTI-resistant mutant K103N/P225H; assay: Single-round infectivity assay, K103N/P225H; conditions: Human immunodeficiency virus 1, read-out: EC50 K103N/P225H
Procedure, shortened: as §1

[14] = system: HIV-1 NNRTI-resistant mutant V106A/G190A/F227L; assay: Single-round infectivity assay, V106A/G190A/F227L; conditions: Human immunodeficiency virus 1, read-out: EC50 V106A/G190A/F227L
Procedure, shortened: as §1

[15] = system: HIV-1 DOR-resistant mutant V106A/F227L; assay: Single-round infectivity assay, V106A/F227L; conditions: read-out: EC50 V106A/F227L; single-round infection, n = 3
Procedure, shortened: as §1

[16] = system: HIV-1 DOR-resistant mutant V106A/L234I; assay: Single-round infectivity assay, V106A/L234I; conditions: read-out: EC50 V106A/L234I; single-round infection, n = 3
Procedure, shortened: as §1

[17] = system: HIV-1 DOR-resistant mutant V106A/F227L/L234I; assay: Single-round infectivity assay, V106A/F227L/L234I; conditions: read-out: EC50 V106A/F227L/L234I; single-round infection, n = 3
Procedure, shortened: as §1

[18] = system: HIV-1 RT-resistant mutant K101E; assay: Single-round infectivity assay, K101E; conditions: Human immunodeficiency virus 1, read-out: EC50 K101E
Procedure, shortened: as §1

[19] = system: HIV-1 NNRTI-resistant mutant G190A; assay: Single-round infectivity assay, G190A; conditions: read-out: EC50 G190A; single-round infection, n = 3
Procedure, shortened: as §1

[20] = system: HIV-1 NNRTI-resistant mutant P236L; assay: Single-round infectivity assay, P236L; conditions: read-out: EC50 P236L; single-round infection, n = 3
Procedure, shortened: as §1

[21] = system: HIV-1 RT-resistant mutant D67E; assay: Single-round infectivity assay, D67E; conditions: read-out: EC50 D67E; single-round infection, n = 3
Procedure, shortened: as §1

[22] = system: HIV-1 RT-resistant mutant K101E/M184I; assay: Single-round infectivity assay, K101E/M184I; conditions: read-out: EC50 K101E/M184I; single-round infection, n = 3
Procedure, shortened: as §1

[23] = system: HIV-1 RT-resistant mutant K101E/M184V; assay: Single-round infectivity assay, K101E/M184V; conditions: read-out: EC50 K101E/M184V; single-round infection, n = 3
Procedure, shortened: as §1

Structure (SMILES)	CC50 [1] [nM]	EC50 [2] [nM]	TI (therapeutic index) [2]	EC50 [3] [nM]	EC50 [4] [nM]	EC50 [5] [nM]	EC50 [6] [nM]	EC50 [7] [nM]	EC50 [8] [nM]	EC50 [9] [nM]	EC50 [11] [nM]	EC50 [12] [nM]	EC50 [13] [nM]	EC50 [14] [nM]	EC50 [17] [nM]	EC50 [18] [nM]	further results
Cc1cc(/C=C/C#N)cc(C)c1Nc1ncc(N)c(Nc2c(C)cc(/C=C/C#N)cc2C)n1 [Compound 6, (2E,2′E)‐3,3′‐(((5‐aminopyrimidine‐2,4‐diyl)bis(azanediyl))bis(3,5‐dimethyl‐4,1‐phenylene))diacrylonitrile]	44900 ± 600	27.2 ± 3.3	1,651	3640	75.5 ± 5.6	1070 ± 60	2760 ± 580	> 5000	79.2 ± 6.4	> 5000	–	–	–	–	–	–	–
Cc1cc(/C=C/C#N)cc(C)c1Nc1ncc2ncn(-c3c(C)cc(/C=C/C#N)cc3C)c2n1 [Compound 9, (E)‐3‐(4‐((9‐(4‐((E)‐2‐cyanovinyl)‐2,6‐dimethylphenyl)‐9H‐purin‐2‐yl)amino)‐3,5‐dimethylphenyl)acrylonitrile]	192000 ± 11000	10.4 ± 0.6	18,423	156 ± 30.6	48 ± 4.2	150 ± 6.9	> 5000	> 5000	19.4 ± 2.2	> 5000	–	–	–	–	–	–	–
Cc1cc(/C=C/C#N)cc(C)c1Nc1nc(Nc2ccc(/C=C/C#N)cc2)ncc1N [Compound 12, (E)‐3‐(4‐((5‐amino‐2‐((4‐((E)‐2‐cyanovinyl)phenyl)amino)pyrimidin‐4‐yl)amino)‐3,5‐dimethylphenyl)acrylonitrile]	32200 ± 1500	1.2 ± 0.2	>25,000	1.8 ± 0.2	1.6 ± 0.2	6.5 ± 0.9	5.3 ± 0.8	44 ± 2.6	1.6 ± 0.1	22.4 ± 1.1	16.9 ± 1.2	16.1 ± 0.2	1.6 ± 0.2	2.5 ± 0.5	1.3 ± 0.1	3.4 ± 0.1	EC50 [10]: 126 ± 29.4 nM; EC50 [15]: 2 ± 0.1 nM; EC50 [16]: 1.4 ± 0.5 nM
Cc1cc(/C=C/C#N)cc(C)c1-n1cnc2cnc(Nc3ccc4cc(/C=C/C#N)ccc4c3)nc21 [Compound 11, (E)‐3‐(6‐((9‐(4‐((E)‐2‐cyanovinyl)‐2,6‐dimethylphenyl)‐9H‐purin‐2‐yl)amino)naphthalen‐2‐yl)acrylonitrile]	17100 ± 800	10.2 ± 1.9	1,676	78 ± 11.7	232 ± 22.3	> 5000	> 5000	> 5000	17.1 ± 2.1	> 5000	–	–	–	–	–	–	–
Cc1cc(/C=C/C#N)cc(C)c1Nc1nc(Nc2ccc3cc(C#N)ccc3c2)ncc1N [Compound 7, (E)‐6‐((5‐amino‐4‐((4‐(2‐cyanovinyl)‐2,6‐dimethylphenyl)amino)pyrimidin‐2‐yl)amino)‐2‐naphthonitrile]	23000 ± 2300	2.3 ± 0.3	10,000	4.5 ± 0.4	4 ± 0.8	27.6 ± 2.4	15.6 ± 2	152 ± 21.3	2.8 ± 0.2	156 ± 12.7	21.4 ± 4.2	265 ± 5.9	25.3 ± 3	5.2 ± 1	3.5 ± 0.2	9.9 ± 2	EC50 [19]: 1.4 ± 0.1 nM; EC50 [20]: 1.2 ± 0.3 nM; EC50 [21]: 9.7 ± 1.2 nM; EC50 [22]: 9.4 ± 0.4 nM; EC50 [23]: 3 ± 0.3 nM
